Bounds are passed on as bounds.

Experiment [1] addresses T1, Adenosine receptor A1 (Homo sapiens, UniProt P30542).
T1 sequence (P30542 whole entry): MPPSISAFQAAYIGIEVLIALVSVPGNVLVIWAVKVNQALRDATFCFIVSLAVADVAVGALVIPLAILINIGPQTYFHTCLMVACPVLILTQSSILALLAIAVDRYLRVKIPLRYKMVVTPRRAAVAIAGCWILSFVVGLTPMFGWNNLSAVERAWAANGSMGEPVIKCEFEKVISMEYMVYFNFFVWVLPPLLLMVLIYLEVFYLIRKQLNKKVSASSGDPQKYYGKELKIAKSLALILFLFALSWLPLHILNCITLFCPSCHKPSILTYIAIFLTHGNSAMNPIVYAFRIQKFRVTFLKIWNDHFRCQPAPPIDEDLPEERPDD
Nature of the experiment: Displacement of [3H]DPCPX from human Adenosine A1 receptor expressed in CHO cells; range 724-889. Format: cell-based. In outline: (§1)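 Human recombinant A1 receptor in CHO cell membranes, resuspended in 50 mM Tris HCl pH 7.4. Displacement run 120 min at 25 °C with 1 nM [3H]DPCPX, 50 µg protein per assay, and at least six to eight test concentrations. Nonspecific binding defined with CHA. Bound and free separated on glass-fiber filters; filter radioactivity counted. n = 3-6.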
Background: Loss of bound radioactivity is the signal in a displacement assay; it reports binding, not function.

Experiment [2] concerns the target T2, Adenosine receptor A2a (Homo sapiens, UniProt P29274). Briefly: Displacement of [3H]SCH-58261 from human Adenosine A2A receptor expressed in HEK293 cells; range 511-648. Format: cell-based.
In experiment [3] the target is T3, Adenosine receptor A2b (Homo sapiens, UniProt P29275).
T3 sequence (P29275 whole entry): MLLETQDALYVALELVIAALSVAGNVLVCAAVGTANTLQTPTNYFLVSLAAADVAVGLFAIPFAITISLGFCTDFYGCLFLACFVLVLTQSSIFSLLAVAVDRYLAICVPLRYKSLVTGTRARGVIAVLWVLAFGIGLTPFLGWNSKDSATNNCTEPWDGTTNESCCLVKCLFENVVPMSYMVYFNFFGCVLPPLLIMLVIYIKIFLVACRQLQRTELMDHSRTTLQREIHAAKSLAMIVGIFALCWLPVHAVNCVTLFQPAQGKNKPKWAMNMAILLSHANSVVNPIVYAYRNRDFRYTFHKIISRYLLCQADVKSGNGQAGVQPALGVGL
Briefly: Displacement of [3H]DPCPX from human Adenosine A2B receptor expressed in HEK293 cells; range 37-63. It counts as cell-based. In outline: (§2)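 HEK-293 membranes expressing the human receptor were incubated 60 min at 25 °C. Six to eight test concentrations were used. Nonspecific binding was set with NECA. n = 3-6.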

The target of experiment [4] is Adenosine receptors; A2b & A3 (Homo sapiens) (UniProt P29275+P0DMS8). Briefly: Selectivity ratio (h2B/hA3). Format: protein assay.
The target of experiment [5] is Adenosine receptors; A1 & A3 (Homo sapiens) (UniProt P30542+P0DMS8). Briefly: Selectivity ratio (hA1/hA3). It counts as protein assay.
The target of experiment [6] is T4, Adenosine receptor A3 (Homo sapiens, UniProt P0DMS8).
T4 sequence (P0DMS8 whole entry): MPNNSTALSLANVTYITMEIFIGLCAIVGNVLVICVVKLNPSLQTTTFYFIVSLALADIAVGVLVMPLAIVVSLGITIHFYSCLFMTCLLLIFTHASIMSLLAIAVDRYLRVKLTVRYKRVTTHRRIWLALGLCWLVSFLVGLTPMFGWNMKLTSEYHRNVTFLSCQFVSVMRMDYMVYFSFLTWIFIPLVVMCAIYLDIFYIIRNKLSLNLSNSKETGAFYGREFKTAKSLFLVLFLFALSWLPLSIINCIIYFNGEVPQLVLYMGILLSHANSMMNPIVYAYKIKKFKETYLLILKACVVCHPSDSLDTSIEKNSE
Briefly: biochemical.

In experiment [7] the target is T4, Adenosine receptor A3. Nature of the experiment: Displacement of [3H]MRE3008-F20 from human Adenosine A3 receptor expressed in HEK cells; range 0.10-0.18. Format: cell-based, HEK293.
Experiment [8] has as its target T2, Adenosine receptor A2a. Nature of the experiment: Displacement of [3H]SCH-58261 from human Adenosine A2A receptor expressed in HEK293 cells; range 40-96. Format: cell-based.
Experiment [9] concerns the target T3, Adenosine receptor A2b. Briefly: Displacement of [3H]-DPCPX from human Adenosine A2B receptor expressed in HEK293 cells; range 206-282. Format: cell-based. In outline: (§3)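 Competition binding on membranes of HEK-293 cells carrying recombinant human A2B receptor. Incubation 60 min at 25 °C in 50 mM Tris HCl pH 7.4 with 10 mM MgCl2, 1 mM EDTA, 0.1 mM benzamidine and 2 IU/mL adenosine deaminase. Radioligand 40 nM [3H]DPCPX, at least six to eight test concentrations. NECA defined nonspecific binding. Bound ligand separated on glass-fibre filters and counted; n = 3-6.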

The target in experiment [10] is T1, Adenosine receptor A1. Briefly: Displacement of [3H]DPCPX from human Adenosine A1 receptor expressed in CHO cells; range 324-475. It counts as cell-based.
For experiment [11], the target named is T3, Adenosine receptor A2b. Briefly: Displacement of [3H]-DPCPX from human Adenosine A2B receptor expressed in HEK293 cells; range 91-148. It counts as cell-based. In outline:
as §3

Experiment [12] deals with T4, Adenosine receptor A3. Briefly: Displacement of [3H]MRE3008-F20 from human Adenosine A3 receptor expressed in HEK cells; range 3.05-3.78. It counts as cell-based, HEK293.
Experiment [13] has as its target T4, Adenosine receptor A3. Briefly: Inhibition of IB-MECA agonist-mediated cAMP production in CHO cell membranes expressing human Adenosine A3 receptor; range 15-44. It counts as functional, cell-based. In outline:
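Human A3-CHO membranes (in 50 mM Tris HCl, 10 mM MgCl2, 1 mM EDTA, pH 7.4) were preincubated for 10 min at 37 °C with 5 µM GTP, 0.5 mM Ro 20-1724 and 2.0 IU/mL adenosine deaminase. IB-MECA (100 nM) or antagonist was then added with 1 mM ATP and forskolin for 10 min. The reaction was stopped by 2 min boiling. cAMP was measured by [3H]cAMP competitive protein binding using beef adrenal binding protein, 150 min at 4 °C.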
On the technique in general: Cyclic AMP is a second messenger, typically raised through Gs and lowered through Gi signalling.

Experiment [14] addresses T2, Adenosine receptor A2a. Nature of the experiment: Displacement of [3H]SCH-58261 from human Adenosine A2A receptor expressed in HEK293 cells; range 114-179. Format: cell-based.
Experiment [15] concerns the target T1, Adenosine receptor A1. Briefly: Displacement of [3H]DPCPX from human Adenosine A1 receptor expressed in CHO cells. Format: cell-based. In outline: as §1
In experiment [16] the target is T3, Adenosine receptor A2b. Nature of the experiment: Displacement of [3H]DPCPX binding at human Adenosine A2B receptor expressed in HEK293 cells. It counts as cell-based. In outline: (§4)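 Membranes from HEK-293 cells with human recombinant A2B receptor. Incubation 60 min at 25 °C in 50 mM Tris HCl, 10 mM MgCl2, 1 mM EDTA, 0.1 mM benzamidine, pH 7.4, with 2 IU/mL adenosine deaminase and 40 nM [3H]DPCPX. At least six to eight test concentrations. Nonspecific binding defined with NECA. n = 3-6.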

Experiment [17] deals with T2, Adenosine receptor A2a. Briefly: Displacement of [3H]SCH-58261 from human Adenosine A2A receptor expressed in HEK293 cells; range 240-388. Format: cell-based.
The target of experiment [18] is T4, Adenosine receptor A3. Briefly: biochemical. The source holds these as a separate data set.
For experiment [19], the target named is T3, Adenosine receptor A2b. Nature of the experiment: Displacement of [3H]DPCPX from human Adenosine A2B receptor expressed in HEK293 cells; range 76-98. It counts as cell-based. In outline:
as §2

The target in experiment [20] is T1, Adenosine receptor A1. Briefly: Displacement of [3H]-DPCPX from human Adenosine A1 receptor expressed in CHO cells; range 240-368. It counts as cell-based.
Experiment [21] deals with T4, Adenosine receptor A3. Briefly: Displacement of [3H]MRE3008-F20 from human Adenosine A3 receptor expressed in HEK cells; range 0.37-0.50. Format: cell-based, HEK293.
Experiment [22] addresses T2, Adenosine receptor A2a. Briefly: Displacement of [3H]SCH-58261 from human Adenosine A2A receptor expressed in HEK293 cells; range 91-137. It counts as cell-based.
In experiment [23] the target is T1, Adenosine receptor A1. Briefly: Displacement of [3H]DPCPX from human Adenosine A1 receptor expressed in CHO cells; range 509-712. It counts as cell-based. In outline:
as §1

Experiment [24] concerns the target T4, Adenosine receptor A3. Nature of the experiment: Displacement of [3H]MRE3008-F20 binding at human Adenosine A3 receptor expressed in HEK cells; range 0.77-0.97. It counts as cell-based, HEK293.
Experiment [25] addresses T2, Adenosine receptor A2a. Briefly: Displacement of [3H]SCH-58261 from human Adenosine A2A receptor expressed in HEK293 cells; range 48-78. Format: cell-based.
For experiment [26], the target named is T3, Adenosine receptor A2b. Briefly: Displacement of [3H]DPCPX from human Adenosine A2B receptor expressed in HEK293 cells; range 211-287. Format: cell-based. In outline:
as §4

T2 sequence (P29274 whole entry): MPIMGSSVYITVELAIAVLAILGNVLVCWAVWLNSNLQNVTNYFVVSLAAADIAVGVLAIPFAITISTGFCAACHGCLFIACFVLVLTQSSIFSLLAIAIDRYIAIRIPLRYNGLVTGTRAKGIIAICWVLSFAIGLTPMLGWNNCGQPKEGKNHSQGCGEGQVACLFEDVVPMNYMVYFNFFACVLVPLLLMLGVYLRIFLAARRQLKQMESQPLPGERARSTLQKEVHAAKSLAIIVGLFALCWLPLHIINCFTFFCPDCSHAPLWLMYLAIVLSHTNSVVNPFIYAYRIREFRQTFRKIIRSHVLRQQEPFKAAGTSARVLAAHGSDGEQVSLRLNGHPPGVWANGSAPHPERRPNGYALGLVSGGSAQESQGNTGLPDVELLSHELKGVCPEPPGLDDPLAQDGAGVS

Consider `CCn1cc2c(nc(NC(=O)Nc3ccc4c(c3)OCO4)n3nc(-c4ccco4)nc23)n1`, for which the Ki in [1] came out at 0.802 µM; in experiment [2], 0.576 µM; in [3], 0.048 µM; in [6], 0.00027 µM. In addition, the Ratio in [4] was 178; in experiment [5], 2970.
Consider `CCCn1cc2c(nc(NC(=O)Nc3ccccc3)n3nc(-c4ccco4)nc23)n1`, for which the Ki in experiment [7] came to 0.00015 µM; in [8], 0.062 µM; in experiment [9], 0.241 µM. The Ratio stood at 1610 in experiment [4] and 1170 in [5].
In the case of `Cn1cc2c(nc(NC(=O)Nc3ccc(Cl)c(Cl)c3)n3nc(-c4ccco4)nc23)n1`, the Ki in [10] was 0.392 µM; in [11], 0.116 µM; in [12], 0.0034 µM; in experiment [14] it was 0.143 µM. Further, the half-inhibitory concentration (IC50) in [13] turned out to be 0.026 µM. In addition, the Ratio amounted to 34 in [4] and 115 in [5].
As to `CCCn1cc2c(nc(NC(=O)Nc3ccc(S(=O)(=O)O)cc3)n3nc(-c4ccco4)nc23)n1`, the Ki is over 10 µM in [15], over 10 µM in [16], 0.305 µM in [17] and 0.03 µM in experiment [18]. For the same molecule, the Ratio in experiment [4] and in experiment [5] was over 333 throughout.
For the molecule `CCCCn1cc2c(nc(NC(=O)Nc3ccc(Cl)cc3)n3nc(-c4ccco4)nc23)n1`, the inhibitory constant (Ki) in experiment [19] was determined as 0.087 µM; in experiment [20], 0.3 µM; in experiment [21], 0.00043 µM; in experiment [22], 0.111 µM. The Ratio in experiment [4] worked out at 202; in [5], 698.
`CCn1cc2c(nc(NC(=O)Nc3ccc(F)cc3)n3nc(-c4ccco4)nc23)n1`: the inhibition constant (Ki) in experiment [23] came out at 0.602 µM; in experiment [24] it was 0.00086 µM; in experiment [25] it was 0.06 µM; in experiment [26] it was 0.246 µM. The Ratio in [4] is 286; in experiment [5], 700.

For orientation: Ki means a measure of affinity in units of concentration, obtained from inhibition or displacement. Lower therefore signals higher affinity. As usually defined, the IC50 is the concentration that inhibits the measured activity by half. Low values mean greater potency in that assay, high ones weaker potency in that assay.

For the origin of these results see ChEMBL document CHEMBL1136016, “Synthesis, biological activity, and molecular modeling investigation of new pyrazolo[4,3-e]-1,2,4-triazolo[1,5-c]pyrimidine derivatives as human A(3) adenosine receptor antagonists” (J Med Chem, 2002).
